Assay results reported in ChEMBL document CHEMBL3098058, “Imidazole-derived agonists for the neurotensin 1 receptor” (Bioorg Med Chem Lett, 2014).
≈ marks a conversion by molar mass, not a printed value. Calls of active or inactive are those of the source. The rule behind the calls is not given here.

Assays:
[1] = target: T1, Neurotensin receptor type 1 (Homo sapiens, UniProt P30989); assay: Agonist activity at NTR1 in human U2OS cells after 1 hr by beta-arrestin GFP reporter gene assay relative to NT peptide; format: cell-based
Method in brief: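 U2OS cells expressing NTR1 and a fluorescent β-arrestin reporter, imaged by high-content imaging of receptor–arrestin complex location after activation. EC50 and Emax are calculated relative to the efficacy of NT peptide at a saturating 100 nM.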
Target sequence in this assay (P30989 whole entry): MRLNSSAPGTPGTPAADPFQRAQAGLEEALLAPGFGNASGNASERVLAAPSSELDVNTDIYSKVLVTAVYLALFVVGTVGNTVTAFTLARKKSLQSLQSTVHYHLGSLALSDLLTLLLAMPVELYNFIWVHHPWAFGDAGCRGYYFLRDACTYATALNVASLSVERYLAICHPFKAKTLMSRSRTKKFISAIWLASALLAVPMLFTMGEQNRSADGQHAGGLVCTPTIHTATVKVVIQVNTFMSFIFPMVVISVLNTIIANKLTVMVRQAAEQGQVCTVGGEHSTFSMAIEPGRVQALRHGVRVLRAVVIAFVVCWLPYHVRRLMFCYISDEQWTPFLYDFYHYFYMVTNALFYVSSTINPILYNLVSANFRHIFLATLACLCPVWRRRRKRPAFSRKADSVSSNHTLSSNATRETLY

[2] = target: T1, Neurotensin receptor type 1; assay: Agonist activity at NTR1 in human U2OS cells after 1 hr by beta-arrestin GFP reporter gene assay; format: cell-based
Method in brief: (§1)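 High-content imaging in U2OS cells expressing the receptor of interest (NTR1, NTR2 or GPR35) plus a β-arrestin fluorescent reporter. The read-out is the location of the receptor–arrestin complex after receptor activation.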
Target sequence in this assay (P30989 whole entry): as above

[3] = Metabolic stability in human liver microsomes assessed as compound remaining at 1 hr; format: ADME; details: read-out: Stability
Method in brief: (§2)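 Compound stability in human or mouse liver homogenate/microsomes, given as % remaining at 1 hr, run in triplicate.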

[4] = Aqueous solubility of the compound in pION buffer at pH 5.0; format: physicochemical
[5] = Metabolic stability in mouse liver microsomes assessed as compound remaining at 1hr; format: ADME, Microsome; details: read-out: Stability; method in brief: as §2
[6] = Plasma protein binding in mouse at 10 uM; format: ADME, cell-free
Method in brief: (§3)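 Plasma protein binding in human or mouse plasma at 1 μM and 10 μM compound, given as % bound.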

[7] = Blood brain permeability of the compound at donor and acceptor pH 7.4 by PAMPA; format: ADME
[8] = Permeability of the compound at donor pH 6.2 and acceptor pH 7.4 by PAMPA; format: ADME
[9] = Cytotoxicity in human Fa2N-4 cells after 24 hrs; format: cell-based; details: fa2n-4, 24 h, read-out: LC50 (the source's name)
Method in brief: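 Fa2N-4 cells are immortalized human hepatocytes. Compounds were exposed for 24 hours. Readout is the LC50 (μM).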

[10] = Plasma protein binding in human at 10 uM; format: ADME, cell-free; method in brief: as §3
[11] = Plasma protein binding in human at 1 uM; format: ADME, cell-free; method in brief: as §3
[12] = Permeability of the compound at donor and acceptor pH 7.4 by PAMPA; format: ADME
[13] = Metabolic stability in human plasma assessed as compound remaining at 3 hrs; format: ADME, cell-free; details: read-out: Stability
[14] = Metabolic stability in mouse plasma assessed as compound remaining at 3 hrs; format: ADME, cell-free; details: read-out: Stability
[15] = Plasma protein binding in mouse at 1 uM; format: ADME, cell-free; method in brief: as §3
[16] = Aqueous solubility of the compound in pION buffer at pH 7.4; format: physicochemical
[17] = Aqueous solubility of the compound in pION buffer at pH 6.2; format: physicochemical
[18] = Permeability of the compound at donor pH 5.0 and acceptor pH 7.4 by PAMPA; format: ADME
[19] = target: Delta-type opioid receptor (Homo sapiens, UniProt P41143); assay: Inhibition of DOR (unknown origin)
Chain of Delta-type opioid receptor (P41143 whole entry): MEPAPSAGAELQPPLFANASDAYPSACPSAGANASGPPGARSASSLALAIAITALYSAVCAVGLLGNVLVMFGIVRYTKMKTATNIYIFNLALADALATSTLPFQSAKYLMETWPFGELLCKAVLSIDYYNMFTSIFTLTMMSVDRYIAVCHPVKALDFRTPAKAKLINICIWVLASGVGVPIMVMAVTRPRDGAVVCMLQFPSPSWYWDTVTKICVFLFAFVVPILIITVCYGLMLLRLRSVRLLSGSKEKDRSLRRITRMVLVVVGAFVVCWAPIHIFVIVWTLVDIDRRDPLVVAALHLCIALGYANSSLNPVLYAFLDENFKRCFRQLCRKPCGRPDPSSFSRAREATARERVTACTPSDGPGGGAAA

[20] = target: G-protein coupled receptor 35 (Homo sapiens, UniProt Q9HC97); assay: Agonist activity at GPR35 in human U2OS cells after 1 hr by beta-arrestin GFP reporter gene assay; format: cell-based; method in brief: as §1
Chain of G-protein coupled receptor 35 (Q9HC97 whole entry): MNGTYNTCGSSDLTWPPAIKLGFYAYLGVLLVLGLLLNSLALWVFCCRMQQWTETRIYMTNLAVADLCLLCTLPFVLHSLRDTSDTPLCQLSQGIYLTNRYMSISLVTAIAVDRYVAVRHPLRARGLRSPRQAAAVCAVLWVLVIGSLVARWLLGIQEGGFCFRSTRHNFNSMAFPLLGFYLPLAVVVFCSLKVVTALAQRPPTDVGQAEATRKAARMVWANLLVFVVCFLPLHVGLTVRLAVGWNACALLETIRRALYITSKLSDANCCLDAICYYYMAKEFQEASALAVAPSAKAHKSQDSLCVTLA

[21] = target: Neurotensin receptor type 2 (Homo sapiens, UniProt O95665); assay: Agonist activity at NTR2 in human U2OS cells after 1 hr by beta-arrestin GFP reporter gene assay; format: cell-based; method in brief: as §1
Chain of Neurotensin receptor type 2 (O95665 whole entry): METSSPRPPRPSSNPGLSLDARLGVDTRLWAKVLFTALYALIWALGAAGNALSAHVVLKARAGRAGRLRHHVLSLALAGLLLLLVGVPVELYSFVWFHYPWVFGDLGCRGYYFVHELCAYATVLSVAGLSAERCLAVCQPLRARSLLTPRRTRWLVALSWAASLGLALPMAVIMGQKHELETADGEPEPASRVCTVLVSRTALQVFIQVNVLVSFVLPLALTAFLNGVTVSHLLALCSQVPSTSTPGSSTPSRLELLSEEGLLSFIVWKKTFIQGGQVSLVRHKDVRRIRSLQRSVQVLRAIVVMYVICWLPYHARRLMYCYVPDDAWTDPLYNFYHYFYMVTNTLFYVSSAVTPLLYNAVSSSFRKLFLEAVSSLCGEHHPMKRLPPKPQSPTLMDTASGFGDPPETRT

Mu-type opioid receptor = Mu-type opioid receptor (Homo sapiens, UniProt P35372); assay: Inhibition of MOR (unknown origin)
Chain of Mu-type opioid receptor (P35372 whole entry): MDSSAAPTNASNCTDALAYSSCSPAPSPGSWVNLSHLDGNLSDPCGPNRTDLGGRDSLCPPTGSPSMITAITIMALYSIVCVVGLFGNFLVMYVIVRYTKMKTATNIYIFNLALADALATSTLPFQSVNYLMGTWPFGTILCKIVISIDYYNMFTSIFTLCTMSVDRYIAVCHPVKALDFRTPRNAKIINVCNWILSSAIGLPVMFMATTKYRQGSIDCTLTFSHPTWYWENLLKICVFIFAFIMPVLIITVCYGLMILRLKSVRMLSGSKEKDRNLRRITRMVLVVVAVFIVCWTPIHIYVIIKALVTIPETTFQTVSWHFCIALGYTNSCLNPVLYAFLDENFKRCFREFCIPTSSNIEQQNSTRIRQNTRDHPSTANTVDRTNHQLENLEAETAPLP

[22] = target: T1, Neurotensin receptor type 1; assay: Agonist activity at NTR1 (unknown origin) expressed in CHO cells assessed as Ca2+ mobilization by Fluo-4 NW dye-based fluorescence assay; format: functional, cell-based
Target sequence in this assay (P30989 whole entry): as the sequence (P30989 whole entry) above

[23] = target: T1, Neurotensin receptor type 1; assay: Inhibition of NTS1 receptor (unknown origin)
Target sequence in this assay (P30989 whole entry): as above

[24] = target: T1, Neurotensin receptor type 1; assay: Ratio of EC50 for NTR1 in human U2OS cells to EC50 for NTR1 (unknown origin) expressed in CHO cells assessed as Ca2+ mobilization; format: functional, cell-based
Target sequence in this assay (P30989 whole entry): as above

[25] = target: T1, Neurotensin receptor type 1; assay: Agonist activity at NTR1 (unknown origin) expressed in CHO-K1 cells coexpressing beta-arrestin/N-terminal deletion mutant of beta-galactosidase fusion protein by chemiluminescence assay; format: cell-based
Method in brief: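 DiscoveRx PathHunter format. CHO-K1 cells express NTR1 fused in frame to the small ProLink β-gal fragment, stably co-expressed with β-arrestin fused to the N-terminal-deletion β-gal enzyme acceptor. Receptor activation recruits β-arrestin, which forces fragment complementation into active β-gal. The resulting enzyme activity is read by chemiluminescence. EC50 and Emax are expressed as % of NT peptide response.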
Target sequence in this assay (P30989 whole entry, looked up, change not shown): as the sequence (P30989 whole entry) above

[26] = target: Sodium-dependent dopamine transporter (Homo sapiens, UniProt Q01959); assay: Inhibition of DAT (unknown origin)
Chain of Sodium-dependent dopamine transporter (Q01959 whole entry): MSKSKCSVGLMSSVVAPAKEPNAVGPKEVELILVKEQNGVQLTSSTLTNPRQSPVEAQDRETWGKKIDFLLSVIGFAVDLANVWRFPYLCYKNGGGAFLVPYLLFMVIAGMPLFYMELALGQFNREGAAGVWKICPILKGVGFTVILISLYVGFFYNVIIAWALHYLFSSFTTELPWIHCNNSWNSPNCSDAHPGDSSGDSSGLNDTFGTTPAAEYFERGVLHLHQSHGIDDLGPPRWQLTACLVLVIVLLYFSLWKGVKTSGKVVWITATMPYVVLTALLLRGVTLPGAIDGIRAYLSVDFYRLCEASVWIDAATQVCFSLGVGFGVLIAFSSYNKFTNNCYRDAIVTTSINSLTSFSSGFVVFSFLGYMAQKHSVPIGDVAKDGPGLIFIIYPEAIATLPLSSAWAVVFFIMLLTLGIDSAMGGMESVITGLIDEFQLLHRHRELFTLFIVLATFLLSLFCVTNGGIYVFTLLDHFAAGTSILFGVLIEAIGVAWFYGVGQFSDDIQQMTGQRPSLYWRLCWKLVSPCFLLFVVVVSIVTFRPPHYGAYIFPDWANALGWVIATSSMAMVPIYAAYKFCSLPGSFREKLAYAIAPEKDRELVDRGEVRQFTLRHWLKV

[27] = target: T1, Neurotensin receptor type 1; assay: Agonist activity at NTR1 (unknown origin) at 10 uM in presence of SR142948A
Method in brief: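 NTR1 activation is driven by agonist at 10 μM after preincubation with a known NTR1 antagonist. Antagonist inhibition of this activation is reported as IC50.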
Target sequence in this assay (P30989 whole entry): as the sequence (P30989 whole entry) above

[28] = target: T1, Neurotensin receptor type 1; assay: Agonist activity at NTR1 (unknown origin) expressed in CHO-K1 cells coexpressing coexpressing beta-arrestin/N-terminal deletion mutant of beta-galactosidase fusion protein by chemiluminescence assay relative to NT peptide; format: cell-based
Method in brief: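 PathHunter complementation in CHO-K1 cells. NTR1 is fused to the ProLink small enzyme fragment and co-expressed with a β-arrestin fusion to the N-terminal-deleted β-gal enzyme acceptor. Activation drives β-arrestin binding and β-gal fragment complementation, and enzyme activity is read by chemiluminescence.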

[29] = target: T1, Neurotensin receptor type 1; assay: Agonist activity at NTR1 (unknown origin) expressed in CHO cells assessed as Ca2+ mobilization by Fluo-4 NW dye-based fluorescence assay relative to NT peptide; format: functional, cell-based

Compound: CC(C)C[C@H](NC(=O)c1cn(-c2ccnc3cc(Cl)ccc23)c(-c2ccccc2)n1)C(=O)O
- Emax [1]: 100%
- EC50 [2]: 72 µM

Compound: COc1cccc(OC)c1-c1nc(C(=O)N[C@@H](CC(C)C)C(=O)O)cn1-c1cccc2ccccc12
- remaining at 1 h [3]: 100%
- solubility [4]: 247 µM (≈ 120 µg/mL)
- remaining at 1 h [5]: 76%
- PPB [6]: 95.4%
- permeability [7]: 1.1 ×10⁻⁶ cm/s
- Emax [1]: 93%
- permeability [8]: 145 ×10⁻⁶ cm/s
- CC50 [9]: > 50 µM
- PPB [10]: 98%
- PPB [11]: 97.9%
- EC50 [2]: 2.3 µM
- permeability [12]: 12 ×10⁻⁶ cm/s
- remaining at 3 h [13]: 76%
- remaining at 3 h [14]: 76%
- PPB [15]: 96.4%
- solubility [16]: > 297 µM
- solubility [17]: > 297 µM
- permeability [18]: 953 ×10⁻⁶ cm/s

Compound: COc1cccc(OC)c1-c1nc(C(=O)N[C@@H](CC(C)C)C(=O)O)cn1-c1ccnc2ccccc12
- Emax [1]: 59%
- EC50 [2]: 3.8 µM

Compound: CC(C)C[C@H](NC(=O)c1cn(-c2ccnc3cc(Cl)ccc23)c(-c2c(Cl)cccc2Cl)n1)C(=O)O
- Emax [1]: 80%
- EC50 [2]: 5.2 µM

Compound: COc1cccc(OC)c1-c1cc(C(=O)N[C@@H](CC(C)C)C(=O)O)nn1-c1ccnc2cc(Cl)ccc12
- Ki [19]: 5.2 µM
- remaining at 1 h [3]: 76%
- solubility [4]: 113 µM (≈ 59.1 µg/mL)
- remaining at 1 h [5]: 46%
- EC50 [20]: > 40 µM
- EC50 [21]: > 80 µM
- Ki (Mu-type opioid receptor): 3.4 µM
- PPB [6]: 97.1%
- permeability [7]: 4.8 ×10⁻⁶ cm/s
- Emax [1]: 100%
- EC50 [22]: < 0.156 µM
- Ki [23]: 3.3 µM
- permeability [8]: 725 ×10⁻⁶ cm/s
- CC50 [9]: > 50 µM
- Ratio EC50 [24]: 5
- PPB [10]: 99.7%
- EC50 [25]: > 33 µM
- PPB [11]: 99.6%
- remaining at 3 h [13]: 88.9%
- remaining at 3 h [14]: 70.7%
- PPB [15]: 96.6%
- solubility [16]: > 296 µM
- solubility [17]: > 296 µM
- permeability [18]: 1270 ×10⁻⁶ cm/s
- Ki [26]: > 10 µM

Compound: CC(C)C[C@H](NC(=O)c1cn(-c2ccnc3ccccc23)c(-c2ccccc2)n1)C(=O)O
- EC50 [2]: > 80 µM

Compound: COc1cccc(OC)c1-c1cc(C(=O)NC2(C(=O)O)C3CC4CC(C3)CC2C4)nn1-c1ccc(C(=O)N(C)CCCN(C)C)cc1C(C)C (stereo not drawn)
- EC50 [2]: > 80 µM

Compound: CC(C)C[C@H](NC(=O)c1cn(-c2ccncc2)c(-c2ccccc2)n1)C(=O)O
- EC50 [2]: > 80 µM

Compound: COc1ccc(-c2nc(C(=O)N[C@@H](CC(C)C)C(=O)O)cn2-c2ccnc3cc(Cl)ccc23)c(OC)c1
- EC50 [2]: > 80 µM

Compound: COc1cccc(OC)c1-c1nc(C(=O)N[C@@H](CC(C)C)C(=O)O)cn1-c1ccncc1
- Emax [1]: 100%
- EC50 [2]: 66 µM

Compound: COc1cccc(OC)c1-c1nc(C(=O)N[C@@H](CC(C)C)C(=O)O)cn1-c1ccc(C)cc1
- EC50 [2]: > 80 µM

Compound: COc1cccc(OC)c1-c1nc(C(=O)N[C@@H](CC(C)C)C(=O)O)cn1-c1ccnc2cc(Cl)ccc12
- remaining at 1 h [3]: 100%
- solubility [4]: > 99 µM
- remaining at 1 h [5]: 59%
- EC50 [20]: > 40 µM
- EC50 [21]: > 80 µM
- PPB [6]: 91.4%
- permeability [7]: 1.2 ×10⁻⁶ cm/s
- Activity [27]: inactive
- Emax [1]: 79%
- EC50 [22]: 0.298 µM
- Ki [23]: 10 µM
- permeability [8]: 17 ×10⁻⁶ cm/s
- CC50 [9]: > 50 µM
- Emax [28]: 100%
- Ratio EC50 [24]: 5
- PPB [10]: 98.7%
- EC50 [25]: 6.1 µM
- PPB [11]: 98.7%
- Emax [29]: 93%
- EC50 [2]: 2 µM
- permeability [12]: 6 ×10⁻⁶ cm/s
- remaining at 3 h [13]: 100%
- remaining at 3 h [14]: 100%
- PPB [15]: 92.2%
- solubility [16]: > 99 µM
- solubility [17]: > 99 µM
- permeability [18]: 363 ×10⁻⁶ cm/s
- Ki [26]: > 10 µM

Compound: COc1ccccc1-c1cc(C(=O)N[C@H](CC(C)C)C(=O)O)nn1-c1ccnc2cc(Cl)ccc12
- Emax [1]: 98%
- EC50 [2]: 0.97 µM

Compound: Cc1cccc(C)c1-c1nc(C(=O)N[C@@H](CC(C)C)C(=O)O)cn1-c1ccnc2cc(Cl)ccc12
- Emax [1]: 78%
- EC50 [2]: 9.2 µM

Compound: COc1ccccc1-c1nc(C(=O)N[C@@H](CC(C)C)C(=O)O)cn1-c1ccnc2cc(Cl)ccc12
- Emax [1]: 100%
- EC50 [2]: 56 µM

Compound: COc1cccc(OC)c1-c1nc(C(=O)NC2(C(=O)O)C3CC4CC(C3)CC2C4)cn1-c1ccnc2cc(Cl)ccc12 (stereo not drawn)
- Emax [1]: 100%
- EC50 [2]: 46 µM

Compound: COc1cccc(OC)c1-c1nc(C(=O)N[C@H](CC(C)C)C(=O)O)cn1-c1ccnc2cc(Cl)ccc12
- Emax [1]: 50%
- EC50 [2]: 9.4 µM

Compound: COc1cccc(OC)c1-c1cc(C(=O)NC2(C(=O)O)C3CC4CC(C3)CC2C4)nn1-c1ccnc2cc(Cl)ccc12 (stereo not drawn) [REMINERTANT]
- Emax [1]: 100%
- EC50 [2]: 31 µM

Compound: COc1ccccc1-c1nc(C(=O)N[C@@H](CC(C)C)C(=O)O)cn1-c1ccncc1
- EC50 [2]: > 80 µM

Compound: COc1ccccc1-c1nc(C(=O)N[C@@H](CC(C)C)C(=O)O)cn1-c1ccnc2ccccc12
- EC50 [2]: > 80 µM
